In ChEMBL document CHEMBL4406918, “Inhibitory Effects of Multivalent Polypeptides on the Proliferation and Metastasis of Breast Cancer Cells” (ACS Med Chem Lett, 2019):
Calls of active or inactive are those of the source. The calls are words filed in the database; no cut-off is given here. Where a SMILES comes first, the peptide text is derived from it. Side-chain parts run from the residue outwards.

Tests used:
[1] = test system: 4T1; assay: Antiinvasive activity in mouse 4T1 cells assessed as inhibition of cell invasion at 0.2 mM incubated for 24 hrs by crystal violet staining based matrigel invasion assay relative to control; assay type: functional; details: 4T1, 24 h
Summary of the method: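 4T1 cells, Matrigel-coated Transwell invasion with 0.2 mM compound. Invasion rate comes from counting cells on the underside of the Matrigel-coated porous membrane, relative to untreated control. Mean ± SD, n = 3.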

[2] = Toxicity in BALB/c mouse xenografted with mouse 4T1 cells assessed as change in serum creatinine level at 10 mg/kg administered intratumorally and measured after 24 days; assay type: organism-based; details: in vivo, other, 576 h
[3] = Toxicity in BALB/c mouse xenografted with mouse 4T1 cells assessed as change in blood urea nitrogen level at 10 mg/kg administered intratumorally and measured after 24 days; assay type: organism-based; details: in vivo, other, 576 h
[4] = test system: 4T1; assay: Antitumour activity against mouse 4T1 cells xenografted in BALB/c mouse assessed as increase in damage of tumor tissue at 10 mg/kg administered intratumorally and measured after 24 days by H and E staining based inverted optical microscopic method; assay type: functional, organism-based
Summary of the method: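 Tumours from 4T1-bearing BALB/c mice given 6 doses of 10 mg/kg (saline control) were sectioned and stained with H&E, plus CD31, Ki-67 and TUNEL.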

[5] = Stability in fetal bovine serum assessed as parent compound remaining measured after 12 hrs by RP-HPLC analysis; assay type: ADME, cell-free, Bos taurus; details: cattle, read-out: Stability
Summary of the method: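 Peptides incubated in serum, and the fraction of intact YSL was measured over time up to 12 h, including a 4 h point.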

[6] = test system: 4T1; assay: Antiproliferative activity against mouse 4T1 cells at 0.1 mM incubated for 24 hrs by MTT assay; assay type: functional, cell-based
[7] = test system: 4T1; assay: Antiproliferative activity against mouse 4T1 cells assessed as cell death at 0.2 mM incubated for 24 hrs by MTT assay relative to control; assay type: functional
Summary of the method: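 Mouse 4T1 breast cancer cells exposed for 24 h (doses include 0.1 and 0.2 mM), then read by MTT for viability or cell death. Mean ± SD, n = 6.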

[8] = test system: Erythrocyte; assay: Hemolytic activity in BALB/c mouse RBC at 3.2 mM incubated for 2 hrs by UV-Vis spectrophotometric analysis; assay type: ADME, cell-based; details: 3200 µM
Summary of the method: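 Hemolysis assay on red blood cells with dendrimers up to 3.2 mM. Result is expressed as hemolysis rate, with under 5% taken as acceptable.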

[9] = test system: 4T1; assay: Induction of apoptosis in mouse 4T1 cells at 0.8 mM incubated for 24 hrs by PI staining based inverted microscopic method; assay type: functional, cell-based
Summary of the method: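 Live–dead staining of 4T1 cells after 24 h exposure, with PI uptake imaged microscopically. A higher 0.8 mM dose was also tested.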

[10] = test system: 4T1; assay: Induction of cell cycle arrest in mouse 4T1 cells assessed as accumulation at G0/G1 phase at 0.4 mM incubated for 24 hrs by PI staining based flow cytometric analysis (reference value: 37.78%); assay type: functional
[11] = test system: 4T1; assay: Induction of cell cycle arrest in mouse 4T1 cells assessed as accumulation at S phase at 0.4 mM incubated for 24 hrs by PI staining based flow cytometric analysis (Rvb =42.35%); assay type: functional
[12] = test system: 4T1; assay: Induction of cell cycle arrest in mouse 4T1 cells assessed as accumulation at G2/M phase at 0.4 mM incubated for 24 hrs by PI staining based flow cytometric analysis (reference value: 19.82%); assay type: functional
[13] = test system: 4T1; assay: Induction of apoptosis in mouse 4T1 cells assessed as viable cells at 0.4 mM incubated for 24 hrs by Annexin V-FITC/PI based FACS analysis (reference value: 92.2%); assay type: functional; details: 4T1, 24 h, read-out: Activity
[14] = test system: 4T1; assay: Induction of apoptosis in mouse 4T1 cells assessed as early apoptotic cells at 0.4 mM incubated for 24 hrs by Annexin V-FITC/PI based FACS analysis (reference value: 0.76%); assay type: functional
[15] = test system: 4T1; assay: Induction of apoptosis in mouse 4T1 cells assessed as late apoptotic cells at 0.4 mM incubated for 24 hrs by Annexin V-FITC/PI based FACS analysis (reference value: 6.62%); assay type: functional
[16] = test system: 4T1; assay: Induction of apoptosis in mouse 4T1 cells assessed as necrotic cells at 0.4 mM incubated for 24 hrs by Annexin V-FITC/PI based FACS analysis (reference value: 0.47%); assay type: functional
[17] = test system: 4T1; assay: Inhibition of cell migration in mouse 4T1 cells assessed as wound closure rate at 0.2 mM measured up to 36 hrs by inverted optical microscopic method based wound healing assay (reference value: 82%); assay type: functional; design: scale not given: the % may be the effect or the level left
[18] = test system: 4T1; assay: Inhibition of cell migration in mouse 4T1 cells assessed as migration frequency at 0.2 mM incubated for 24 hrs by crystal violet staining based transwell assay relative to control; assay type: functional; design: scale not given: the % may be the effect or the level left
Summary of the method: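 4T1 cells, Transwell migration with 24 h exposure to 0.2 mM. Migration rate comes from counting cells on the bottom of the porous membrane. Mean ± SD, n = 3.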

[19] = test system: 4T1; assay: Inhibition of metastasis in mouse 4T1 cells assessed as formation of pseudopods at 0.2 mM incubated for 24 hrs by SEM analysis; assay type: functional, cell-based
Summary of the method: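 4T1 cells treated 24 h, then imaged by scanning electron microscopy for pseudopod formation. Dendrimers were tested at 0.2 mM and the reference at 10–5 mM.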

[20] = test system: 4T1; assay: Inhibition of metastasis in mouse 4T1 cells assessed as disruption in F-actin arrangement at 0.2 mM incubated for 24 hrs by Hoechst 33342 staining based confocal laser scanning microscopic method; assay type: functional, cell-based
Summary of the method: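 After 24 h at 0.2 mM, 4T1 cells were stained for F-actin with Alexa Fluor 488 phalloidin and for nuclei with Hoechst 33342, then imaged by fluorescence for cytoskeletal arrangement and cell morphology.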

[21] = test system: 4T1; assay: Inhibition of metastasis in mouse 4T1 cells assessed as cell shrinkage at 0.2 mM incubated for 24 hrs by Hoechst 33342 staining based confocal laser scanning microscopic method; assay type: functional
Summary of the method: (§1)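 After 24 h treatment, 4T1 cells were stained with Alexa Fluor 488 phalloidin for F-actin and Hoechst 33342 for nuclei, then imaged by fluorescence microscopy to assess cytoskeleton and cell morphology.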

[22] = test system: 4T1; assay: Inhibition of metastasis in mouse 4T1 cells assessed as shortening in actin filaments at 0.2 mM incubated for 24 hrs by Hoechst 33342 staining based confocal laser scanning microscopic method; assay type: functional, cell-based; summary of the method: as §1
[23] = test system: 4T1; assay: Antitumour activity against mouse 4T1 cells xenografted in BALB/c mouse assessed as increase in cytotoxic tumor cell death at 10 mg/kg administered intratumorally and measured after 24 days by H and E staining based inverted optical microscopic method; assay type: functional, organism-based
Summary of the method: (§2)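 BALB/c mice bearing subcutaneous 4T1 tumours received 6 doses at 10 mg/kg body weight, matched for YSL monomer molar amount, with saline as control. Tumour sections were stained for H&E, CD31, Ki-67 and TUNEL. n = 5.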

[24] = test system: 4T1; assay: Antitumour activity against mouse 4T1 cells xenografted in BALB/c mouse assessed as increase in number of TUNEL positive cells at 10 mg/kg administered intratumorally and measured after 24 days by H and E staining based inverted optical microscopic method; assay type: functional, organism-based; summary of the method: as §2
[25] = test system: 4T1; assay: Antitumour activity against mouse 4T1 cells xenografted in BALB/c mouse assessed as reduction in number of lung tumor metastatic nodules at 10 mg/kg administered intratumorally and measured after 24 days by H and E staining based inverted optical microscopic method; assay type: functional, organism-based
Summary of the method: (§3)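 After 6 doses of 10 mg/kg to 4T1 tumour-bearing BALB/c mice (saline control), lungs were photographed whole and examined histopathologically for the number and size of metastatic nodules.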

[26] = test system: 4T1; assay: Antitumour activity against mouse 4T1 cells xenografted in BALB/c mouse assessed as reduction in size of lung tumor metastatic nodules at 10 mg/kg administered intratumorally and measured after 24 days by H and E staining based inverted optical microscopic method; assay type: functional, organism-based; summary of the method: as §3
[27] = Toxicity in BALB/c mouse xenografted with mouse 4T1 cells assessed as induction of morphological lesions in liver at 10 mg/kg administered intratumorally and measured after 24 days by H and E staining based inverted optical microscopic method; assay type: organism-based; details: in vivo, other, 576 h
[28] = Toxicity in BALB/c mouse xenografted with mouse 4T1 cells assessed as induction of morphological lesions in heart at 10 mg/kg administered intratumorally and measured after 24 days by H and E staining based inverted optical microscopic method; assay type: organism-based; details: in vivo, other, 576 h
[29] = Toxicity in BALB/c mouse xenografted with mouse 4T1 cells assessed as induction of morphological lesions in spleen at 10 mg/kg administered intratumorally and measured after 24 days by H and E staining based inverted optical microscopic method; assay type: organism-based; details: in vivo, other, 576 h
[30] = Toxicity in BALB/c mouse xenografted with mouse 4T1 cells assessed as induction of morphological lesions in kidney at 10 mg/kg administered intratumorally and measured after 24 days by H and E staining based inverted optical microscopic method; assay type: organism-based; details: in vivo, other, 576 h
[31] = Toxicity in BALB/c mouse xenografted with mouse 4T1 cells assessed as change in body weight at 10 mg/kg administered intratumorally and measured after 24 days; assay type: organism-based; details: in vivo, other, 576 h
Summary of the method: (§4)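 BALB/c mice bearing subcutaneous 4T1 tumours received 6 doses of 10 mg/kg, with equal YSL-monomer molar amounts across compounds and saline as control. Tumour volume growth curves and body weights were tracked. Mean ± SD, n = 5.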

[32] = target: Matrix metalloproteinase-9 (Mus musculus) (UniProt P41245); assay: Residual MMP9 activity in mouse 4T1 cells at 0.2 mM incubated for 24 hrs by coomassie brilliant blue staining based gelatin zymography assay relative to control
Chain of Matrix metalloproteinase-9 (Mus musculus) (P41245 whole entry): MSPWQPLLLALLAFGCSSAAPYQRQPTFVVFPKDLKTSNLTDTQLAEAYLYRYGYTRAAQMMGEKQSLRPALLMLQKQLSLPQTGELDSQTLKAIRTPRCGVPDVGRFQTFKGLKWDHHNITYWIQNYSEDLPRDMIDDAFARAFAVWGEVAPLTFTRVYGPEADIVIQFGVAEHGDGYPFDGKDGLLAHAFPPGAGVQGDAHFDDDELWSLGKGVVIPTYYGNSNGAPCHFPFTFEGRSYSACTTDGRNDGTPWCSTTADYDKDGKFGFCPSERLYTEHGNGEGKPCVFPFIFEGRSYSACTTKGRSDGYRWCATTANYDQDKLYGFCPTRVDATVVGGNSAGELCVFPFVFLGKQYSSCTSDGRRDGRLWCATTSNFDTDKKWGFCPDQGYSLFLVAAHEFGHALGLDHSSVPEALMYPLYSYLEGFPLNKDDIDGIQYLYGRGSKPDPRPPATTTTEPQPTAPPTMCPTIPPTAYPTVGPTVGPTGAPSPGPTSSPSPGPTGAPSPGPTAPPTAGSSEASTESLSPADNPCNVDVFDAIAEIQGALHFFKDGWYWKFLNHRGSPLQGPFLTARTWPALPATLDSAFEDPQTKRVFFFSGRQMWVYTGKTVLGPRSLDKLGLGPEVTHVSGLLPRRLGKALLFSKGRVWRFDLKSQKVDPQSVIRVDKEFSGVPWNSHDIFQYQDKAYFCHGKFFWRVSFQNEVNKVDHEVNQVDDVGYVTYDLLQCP

[33] = test system: 4T1; assay: Antitumour activity against mouse 4T1 cells xenografted in BALB/c mouse assessed as inhibition in tumor growth at 10 mg/kg administered intratumorally and measured every 3 days for 24 days; assay type: functional, organism-based; summary of the method: as §4

| Structure (SMILES) | inhibition at 200 µM [1] | Activity [2] | Activity [3] | Activity [4] | remaining at 12 h [5] | Activity [6] | Activity [7] | Activity [8] | Activity [9] | Activity [10] | Activity [11] | Activity [12] | viability at 400 µM [13] | Activity [14] | Activity [15] | Activity [16] | Activity [17] | Activity [18] | F-actin disruption (qualitative) [20] | Activity [24] | also measured |
| --- | --- | --- | --- | --- | --- | --- | --- | --- | --- | --- | --- | --- | --- | --- | --- | --- | --- | --- | --- | --- | --- |
| COC(=O)[C@H](CCCCNC(=O)[C@H](CCCCNC(=O)[C@H](CC(C)C)NC(=O)[C@H](CO)NC(=O)[C@@H](N)Cc1ccc(O)cc1)NC(=O)[C@H](CC(C)C)NC(=O)[C@H](CO)NC(=O)[C@@H](N)Cc1ccc(O)cc1)NC(=O)[C@H](CCCCNC(=O)[C@H](CC(C)C)NC(=O)[C@H](CO)NC(=O)[C@@H](N)Cc1ccc(O)cc1)NC(=O)[C@H](CC(C)C)NC(=O)[C@H](CO)NC(=O)[C@@H](N)Cc1ccc(O)cc1 | 41% | Non-Toxic | Non-Toxic | Active | > 80% | inactive | 10% | Non-Toxic | Active | 38.06% | 46.98% | 15.31% | 77.7% | 0.7% | 20.4% | 1.23% | 76% | 39% | Active | Active | inhibition [19]: inactive; inhibition [21]: Active; inhibition [22]: Active; Activity [23]: Active; Activity [25]: Active; Activity [26]: Active; Activity [27]: Non-Toxic; Activity [28]: Non-Toxic; Activity [29]: Non-Toxic; Activity [30]: Non-Toxic; Activity [31]: Non-Toxic; residual activity [32]: 70% |
| COC(=O)[C@H](CCCCNC(=O)[C@H](CC(C)C)NC(=O)[C@H](CO)NC(=O)[C@@H](N)Cc1ccc(O)cc1)NC(=O)[C@H](CC(C)C)NC(=O)[C@H](CO)NC(=O)[C@@H](N)Cc1ccc(O)cc1 (H-YSLK([Leu-Ser-Tyr])-OMe) | 70% | Non-Toxic | Non-Toxic | Active | > 80% | inactive | 5% | Non-Toxic | Active | 37.72% | 47.25% | 15.35% | 80.2% | 0.77% | 18.8% | 0.26% | 79% | 68% | Active | Active | Activity [33]: Active; Activity [25]: Active; Activity [26]: Active; Activity [27]: Non-Toxic; Activity [28]: Non-Toxic; Activity [29]: Non-Toxic; Activity [30]: Non-Toxic; Activity [31]: Non-Toxic; residual activity [32]: 75% |
